Calls of active or inactive are those of the source. No cut-off for these calls is given here.
How the values were obtained:
[1] = test system: P2Y purinoceptor 2 (Homo sapiens), P41231 [UNDEFINED MUTATION]; assay: Ratio of EC50 for N-terminal HA epitope-tagged human P2Y2 receptor C278S mutant to EC50 for wild type 3 human P2Y2 receptor
P2Y purinoceptor 2 [2] = target: P2Y purinoceptor 2 (Homo sapiens, UniProt P41231, C278S); assay: Agonist activity at N-terminal HA epitope-tagged human P2Y2 receptor C278S mutant expressed in human 1321N1 cells assessed as increase in intracellular calcium level; assay type: functional, cell-based
Chain of P2Y purinoceptor 2 (Homo sapiens, UniProt P41231, C278S) (P41231 whole entry C278S): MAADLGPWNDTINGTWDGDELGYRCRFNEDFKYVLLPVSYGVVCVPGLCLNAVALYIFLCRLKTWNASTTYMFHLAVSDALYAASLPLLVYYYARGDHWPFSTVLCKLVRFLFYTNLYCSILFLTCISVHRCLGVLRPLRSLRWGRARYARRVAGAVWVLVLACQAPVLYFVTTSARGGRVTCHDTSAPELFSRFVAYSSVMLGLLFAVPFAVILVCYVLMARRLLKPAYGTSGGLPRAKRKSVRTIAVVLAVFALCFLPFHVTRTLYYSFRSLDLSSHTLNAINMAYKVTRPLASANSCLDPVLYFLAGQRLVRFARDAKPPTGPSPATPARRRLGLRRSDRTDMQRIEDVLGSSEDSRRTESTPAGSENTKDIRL
How it was run: (§1)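 1321N1 astrocytoma cells stably expressing mutant receptor (retroviral transfection, G418 selection), loaded with Oregon Green BAPTA-1/AM in Krebs-HEPES pH 7.4 for 1 h at room temperature. Plated at 150000 cells/well and held 20 min at 28 °C in the dark. Efficacy relative to 100 µM carbachol.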

[3] = test system: P2Y purinoceptor 2 (Homo sapiens), P41231 [UNDEFINED MUTATION]; assay: Ratio of EC50 for N-terminal HA epitope-tagged human P2Y2 receptor Y118A mutant to EC50 for wild type 3 human P2Y2 receptor
[4] = test system: P2Y purinoceptor 2 (Homo sapiens), P41231 [S296A]; assay: Agonist activity at N-terminal HA epitope-tagged human P2Y2 receptor S296A mutant expressed in human 1321N1 cells assessed as increase in intracellular calcium level relative to carbachol; assay type: functional, cell-based
Chain of P2Y purinoceptor 2 (Homo sapiens), P41231 [S296A] (P41231 whole entry S296A): as the sequence (P41231 whole entry C278S) above, with S278C, S296A counted along it
How it was run: (§2)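 Retrovirally transduced stable 1321N1 astrocytoma lines (wild-type lines of differing expression, or mutants) in suspension, loaded with Oregon Green BAPTA-1/AM for 1 h at room temperature. Cells were plated at 150000 per well in Krebs-HEPES pH 7.4 and held 20 min at 28 °C in the dark. Agonist was then injected, with fluorescence read at ex 485/em 520 nm for 60 × 0.4 s.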

P2Y purinoceptor 2 [5] = target: P2Y purinoceptor 2 (Homo sapiens, UniProt P41231, S296A); assay: Agonist activity at N-terminal HA epitope-tagged human P2Y2 receptor S296A mutant expressed in human 1321N1 cells assessed as increase in intracellular calcium level; assay type: functional, cell-based
Chain of P2Y purinoceptor 2 (Homo sapiens, UniProt P41231, S296A) (P41231 whole entry S296A): as the sequence (P41231 whole entry C278S) above, with S278C, S296A counted along it
How it was run: (§3)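 Retrovirally transduced stable 1321N1 astrocytoma lines (wild-type lines of differing expression, or mutants) in suspension, loaded with Oregon Green BAPTA-1/AM for 1 h at room temperature. Cells were plated at 150000 per well in Krebs-HEPES pH 7.4 and held 20 min at 28 °C in the dark.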

P2Y purinoceptor 2 [6] = target: T1, P2Y purinoceptor 2 (Homo sapiens, UniProt P41231); assay: Agonist activity at N-terminal HA epitope-tagged wild type 3 human P2Y2 receptor expressed in human 1321N1 cells assessed as increase in intracellular calcium level relative to carbachol; assay type: functional, cell-based; how it was run: as §2
T1 sequence (P41231 whole entry): as the sequence (P41231 whole entry C278S) above, with S278C counted along it

P2Y purinoceptor 2 [7] = target: T1, P2Y purinoceptor 2; assay: Agonist activity at N-terminal HA epitope-tagged wild type human P2Y2 receptor expressed in human 1321N1 cells assessed as increase in intracellular calcium level; assay type: functional, cell-based; how it was run: as §2
P2Y purinoceptor 2 [8] = target: T1, P2Y purinoceptor 2; assay: Agonist activity at N-terminal HA epitope-tagged wild type 3 human P2Y2 receptor expressed in human 1321N1 cells assessed as increase in intracellular calcium level; assay type: functional, cell-based; how it was run: as §3
P2Y purinoceptor 2 [9] = target: T1, P2Y purinoceptor 2; assay: Agonist activity at N-terminal HA epitope-tagged wild type 4 human P2Y2 receptor expressed in human 1321N1 cells assessed as increase in intracellular calcium level; assay type: functional, cell-based; how it was run: as §3
P2Y purinoceptor 2 [10] = target: P2Y purinoceptor 2 (Homo sapiens, UniProt P41231, Y114A); assay: Agonist activity at N-terminal HA epitope-tagged human P2Y2 receptor Y114A mutant expressed in human 1321N1 cells assessed as increase in intracellular calcium level; assay type: functional, cell-based; how it was run: as §1
Chain of P2Y purinoceptor 2 (Homo sapiens, UniProt P41231, Y114A) (P41231 whole entry Y114A): as the sequence (P41231 whole entry C278S) above, with Y114A, S278C counted along it

P2Y purinoceptor 2 [11] = target: T1, P2Y purinoceptor 2; assay: Agonist activity at N-terminal HA epitope-tagged wild type 4 human P2Y2 receptor expressed in human 1321N1 cells assessed as increase in intracellular calcium level relative to carbachol; assay type: functional, cell-based; how it was run: as §2
[12] = test system: P2Y purinoceptor 2 (Homo sapiens), P41231 [Y114A]; assay: Agonist activity at N-terminal HA epitope-tagged human P2Y2 receptor Y114A mutant expressed in human 1321N1 cells assessed as increase in intracellular calcium level relative to carbachol; assay type: functional, cell-based; how it was run: as §2
Chain of P2Y purinoceptor 2 (Homo sapiens), P41231 [Y114A] (P41231 whole entry Y114A): as the sequence (P41231 whole entry C278S) above, with Y114A, S278C counted along it

P2Y purinoceptor 2 [13] = target: P2Y purinoceptor 2 (Homo sapiens, UniProt P41231, R177A/R180A); assay: Agonist activity at N-terminal HA epitope-tagged human P2Y2 receptor R177A_R180A double mutant expressed in human 1321N1 cells assessed as increase in intracellular calcium level; assay type: functional, cell-based; how it was run: as §1
Chain of P2Y purinoceptor 2 (Homo sapiens, UniProt P41231, R177A/R180A) (P41231 whole entry R177A/R180A): as the sequence (P41231 whole entry C278S) above, with R177A, R180A, S278C counted along it

[14] = test system: P2Y purinoceptor 2 (Homo sapiens), P41231 [R177A,R180A]; assay: Agonist activity at N-terminal HA epitope-tagged human P2Y2 receptor R177A_R180A double mutant expressed in human 1321N1 cells assessed as increase in intracellular calcium level relative to carbachol; assay type: functional, cell-based; how it was run: as §2
Chain of P2Y purinoceptor 2 (Homo sapiens), P41231 [R177A,R180A] (P41231 whole entry R177A/R180A): as the sequence (P41231 whole entry C278S) above, with R177A, R180A, S278C counted along it

P2Y purinoceptor 2 [15] = target: P2Y purinoceptor 2 (Homo sapiens, UniProt P41231, R177A); assay: Agonist activity at N-terminal HA epitope-tagged human P2Y2 receptor R177A mutant expressed in human 1321N1 cells assessed as increase in intracellular calcium level; assay type: functional, cell-based; how it was run: as §1
Chain of P2Y purinoceptor 2 (Homo sapiens, UniProt P41231, R177A) (P41231 whole entry R177A): as the sequence (P41231 whole entry C278S) above, with R177A, S278C counted along it

[16] = test system: P2Y purinoceptor 2 (Homo sapiens), P41231 [R177A]; assay: Agonist activity at N-terminal HA epitope-tagged human P2Y2 receptor R177A mutant expressed in human 1321N1 cells assessed as increase in intracellular calcium level relative to carbachol; assay type: functional, cell-based; how it was run: as §2
Chain of P2Y purinoceptor 2 (Homo sapiens), P41231 [R177A] (P41231 whole entry R177A): as the sequence (P41231 whole entry C278S) above, with R177A, S278C counted along it

P2Y purinoceptor 2 [17] = target: P2Y purinoceptor 2 (Homo sapiens, UniProt P41231, R180A); assay: Agonist activity at N-terminal HA epitope-tagged human P2Y2 receptor R180A mutant expressed in human 1321N1 cells assessed as increase in intracellular calcium level; assay type: functional, cell-based; how it was run: as §1
Chain of P2Y purinoceptor 2 (Homo sapiens, UniProt P41231, R180A) (P41231 whole entry R180A): as the sequence (P41231 whole entry C278S) above, with R180A, S278C counted along it

[18] = test system: P2Y purinoceptor 2 (Homo sapiens), P41231 [R180A]; assay: Agonist activity at N-terminal HA epitope-tagged human P2Y2 receptor R180A mutant expressed in human 1321N1 cells assessed as increase in intracellular calcium level relative to carbachol; assay type: functional, cell-based; how it was run: as §2
Chain of P2Y purinoceptor 2 (Homo sapiens), P41231 [R180A] (P41231 whole entry R180A): as the sequence (P41231 whole entry C278S) above, with R180A, S278C counted along it

P2Y purinoceptor 2 [19] = target: P2Y purinoceptor 2 (Homo sapiens, UniProt P41231, R272A); assay: Agonist activity at N-terminal HA epitope-tagged human P2Y2 receptor R272A mutant expressed in human 1321N1 cells assessed as increase in intracellular calcium level; assay type: functional, cell-based; how it was run: as §1
Chain of P2Y purinoceptor 2 (Homo sapiens, UniProt P41231, R272A) (P41231 whole entry R272A): as the sequence (P41231 whole entry C278S) above, with R272A, S278C counted along it

[20] = test system: P2Y purinoceptor 2 (Homo sapiens), P41231 [R272A]; assay: Agonist activity at N-terminal HA epitope-tagged human P2Y2 receptor R272A mutant expressed in human 1321N1 cells assessed as increase in intracellular calcium level relative to carbachol; assay type: functional, cell-based; how it was run: as §2
Chain of P2Y purinoceptor 2 (Homo sapiens), P41231 [R272A] (P41231 whole entry R272A): as the sequence (P41231 whole entry C278S) above, with R272A, S278C counted along it

P2Y purinoceptor 2 [21] = target: P2Y purinoceptor 2 (Homo sapiens, UniProt P41231, Y118A); assay: Agonist activity at N-terminal HA epitope-tagged human P2Y2 receptor Y118A mutant expressed in human 1321N1 cells assessed as increase in intracellular calcium level; assay type: functional, cell-based; how it was run: as §1
Chain of P2Y purinoceptor 2 (Homo sapiens, UniProt P41231, Y118A) (P41231 whole entry Y118A): as the sequence (P41231 whole entry C278S) above, with Y118A, S278C counted along it

P2Y purinoceptor 2 [22] = target: P2Y purinoceptor 2 (Homo sapiens, UniProt P41231, R194H); assay: Agonist activity at N-terminal HA epitope-tagged human P2Y2 receptor R194H mutant expressed in human 1321N1 cells assessed as increase in intracellular calcium level; assay type: functional, cell-based; how it was run: as §1
Chain of P2Y purinoceptor 2 (Homo sapiens, UniProt P41231, R194H) (P41231 whole entry R194H): as the sequence (P41231 whole entry C278S) above, with R194H, S278C counted along it

[23] = test system: P2Y purinoceptor 2 (Homo sapiens), P41231 [R194H]; assay: Agonist activity at N-terminal HA epitope-tagged human P2Y2 receptor R194H mutant expressed in human 1321N1 cells assessed as increase in intracellular calcium level relative to carbachol; assay type: functional, cell-based; how it was run: as §2
Chain of P2Y purinoceptor 2 (Homo sapiens), P41231 [R194H] (P41231 whole entry R194H): as the sequence (P41231 whole entry C278S) above, with R194H, S278C counted along it

P2Y purinoceptor 2 [24] = target: P2Y purinoceptor 2 (Homo sapiens, UniProt P41231, Y198A); assay: Agonist activity at N-terminal HA epitope-tagged human P2Y2 receptor Y198A mutant expressed in human 1321N1 cells assessed as increase in intracellular calcium level; assay type: functional, cell-based; how it was run: as §1
Chain of P2Y purinoceptor 2 (Homo sapiens, UniProt P41231, Y198A) (P41231 whole entry Y198A): as the sequence (P41231 whole entry C278S) above, with Y198A, S278C counted along it

[25] = test system: P2Y purinoceptor 2 (Homo sapiens), P41231 [Y198A]; assay: Agonist activity at N-terminal HA epitope-tagged human P2Y2 receptor Y198A mutant expressed in human 1321N1 cells assessed as increase in intracellular calcium level relative to carbachol; assay type: functional, cell-based; how it was run: as §2
Chain of P2Y purinoceptor 2 (Homo sapiens), P41231 [Y198A] (P41231 whole entry Y198A): as the sequence (P41231 whole entry C278S) above, with Y198A, S278C counted along it

[26] = test system: P2Y purinoceptor 2 (Homo sapiens), P41231 [C278S]; assay: Agonist activity at N-terminal HA epitope-tagged human P2Y2 receptor C278S mutant expressed in human 1321N1 cells assessed as increase in intracellular calcium level relative to carbachol; assay type: functional, cell-based; how it was run: as §2
Chain of P2Y purinoceptor 2 (Homo sapiens), P41231 [C278S] (P41231 whole entry C278S): as the sequence (P41231 whole entry C278S) above

[27] = test system: P2Y purinoceptor 2 (Homo sapiens), P41231 [UNDEFINED MUTATION]; assay: Ratio of EC50 for N-terminal HA epitope-tagged human P2Y2 receptor R177A_R180A double mutant to EC50 for wild type 4 human P2Y2 receptor
[28] = test system: P2Y purinoceptor 2 (Homo sapiens), P41231 [UNDEFINED MUTATION]; assay: Ratio of EC50 for N-terminal HA epitope-tagged human P2Y2 receptor Y114A mutant to EC50 for wild type 3 human P2Y2 receptor
How it was run: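 HA-tagged receptors (wild type or mutant) were stably expressed in 1321N1 astrocytoma cells via retrovirus. Cells were loaded with Oregon Green BAPTA-1/AM in Krebs-HEPES pH 7.4, then kept 20 min at 28 °C before agonist injection. Fluorescence was read at 520 nm (excitation 485 nm). […] Each mutant was compared with the wild-type line of similar expression.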

[29] = test system: P2Y purinoceptor 2 (Homo sapiens), P41231 [Y118A]; assay: Agonist activity at N-terminal HA epitope-tagged human P2Y2 receptor Y118A mutant expressed in human 1321N1 cells assessed as increase in intracellular calcium level relative to carbachol; assay type: functional, cell-based; how it was run: as §2
Chain of P2Y purinoceptor 2 (Homo sapiens), P41231 [Y118A] (P41231 whole entry Y118A): as the sequence (P41231 whole entry C278S) above, with Y118A, S278C counted along it

[30] = test system: P2Y purinoceptor 2 (Homo sapiens), P41231 [R272A]; assay: Agonist activity at N-terminal HA epitope-tagged human P2Y2 receptor R272A mutant expressed in human 1321N1 cells assessed as increase in intracellular calcium level up to 300 uM relative to carbachol; assay type: functional, cell-based; how it was run: as §2
[31] = test system: P2Y purinoceptor 2 (Homo sapiens), P41231 [UNDEFINED MUTATION]; assay: Ratio of efficacy for N-terminal HA epitope-tagged human P2Y2 receptor R194H mutant to efficacy for wild type 3 human P2Y2 receptor
1321-N1 = assay: Effect on intracellular calcium level in non transfected human 1321N1 cells; assay type: functional, cell-based
P2Y purinoceptor 2 [32] = target: T1, P2Y purinoceptor 2; assay: Agonist activity at N-terminal HA epitope-tagged wild type 1 human P2Y2 receptor expressed in human 1321N1 cells assessed as increase in intracellular calcium level; assay type: functional, cell-based; how it was run: as §2

Chain of P2Y purinoceptor 2 (Homo sapiens), P41231 [UNDEFINED MUTATION] (P41231 whole entry, looked up, stated change not applied): as the sequence (P41231 whole entry C278S) above, with S278C counted along it

SMILES	EC50 (P2Y purinoceptor 2 [2]) [nM]	Efficacy [4] [%]	EC50 (P2Y purinoceptor 2 [5]) [nM]	Efficacy (P2Y purinoceptor 2 [6]) [%]	EC50 (P2Y purinoceptor 2 [8]) [nM]	EC50 (P2Y purinoceptor 2 [9]) [nM]	EC50 (P2Y purinoceptor 2 [10]) [nM]	Efficacy (P2Y purinoceptor 2 [11]) [%]	Efficacy [12] [%]	EC50 (P2Y purinoceptor 2 [13]) [nM]	Efficacy [14] [%]	EC50 (P2Y purinoceptor 2 [15]) [nM]	Efficacy [16] [%]	EC50 (P2Y purinoceptor 2 [17]) [nM]	Efficacy [18] [%]	EC50 (P2Y purinoceptor 2 [19]) [nM]	EC50 (P2Y purinoceptor 2 [21]) [nM]	EC50 (P2Y purinoceptor 2 [22]) [nM]	Efficacy [23] [%]	EC50 (P2Y purinoceptor 2 [24]) [nM]	also measured
Nc1ncnc2c1ncn2[C@@H]1O[C@H](COP(=O)(O)OP(=O)(O)OP(=O)(O)O)[C@@H](O)[C@H]1O [ADENOSINE TRIPHOSPHATE]	1000	5	> 300000	92	95.8	63.1	30.1	110	87	239	104	183	117	237	115	11700	299	111	130	120	Ratio EC50 [1]: 10; Ratio EC50 [3]: 3; Activity (P2Y purinoceptor 2 [7]): Dose-dependent effect; Efficacy [20]: 87%; Efficacy [25]: 126%; Efficacy [26]: 97%; Ratio EC50 [27]: 4; Ratio EC50 [28]: 2; Efficacy [29]: 41%
Nc1ncnc2c1ncn2[C@@H]1O[C@H](COP(=O)(O)OP(=O)(O)OP(=O)(O)OP(=O)(O)OC[C@H]2O[C@@H](n3cnc4c(N)ncnc43)[C@H](O)[C@@H]2O)[C@@H](O)[C@H]1O [DIADENOSINE TETRAPHOSPHATE]	81000	12	> 300000	68	145	167	170	100	128	665	98	1230	86	423	68	740000	345	185	149	335	Ratio EC50 [1]: 560; Efficacy [25]: 117%; Efficacy [26]: inactive; Efficacy [30]: inactive; Efficacy [29]: 15%; Ratio efficacy [31]: 2
O=c1ccn([C@@H]2O[C@H](COP(=O)(O)OP(=O)(O)OP(=O)(O)O)[C@@H](O)[C@H]2O)c(=O)[nH]1 [URIDINE TRIPHOSPHATE]	2090	3	> 300000	100	80.4	59	37.2	138	107	123	109	50.1	133	138	130	20600	157	121	127	108	Activity (1321-N1): inactive; Activity (P2Y purinoceptor 2 [7]): Dose-dependent effect; EC50 (P2Y purinoceptor 2 [32]): 781 nM; Efficacy [20]: 99%; Efficacy [25]: 128%; Efficacy [26]: 86%; Efficacy [29]: 43%

Reference: ChEMBL document CHEMBL1138525 (J Med Chem, 2009)
